Each structure is given as a SMILES string. Converted amounts (≈) assume the structure as drawn.

The nature of data set [1]: Inhibition of human electron transport chain complex 1 in human NCI-H1299 cells assessed as reduction in cellular ATP level measured after 24 hrs by CellTiter-Glo assay. Format: cell-based. The note with it: Homo sapiens, NCI-H1299, 24 h. The gist of the method:
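ATP-dependent luciferase luminescence read in H1299 cells, first without (M1) and then after adding the complex II substrate succinate (M2), to separate complex I block from downstream respiratory-chain inhibition or uncoupling.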

A short description of data set [2]: Lipophilicity, logD of compound. Conditions: octanol/water.
Data set [3] can be described thus: Metabolic stability in rat hepatocyte assessed as maximum bioavailability measured up to 90 mins by LC-MS/MS analysis. The data set is classed as ADME. The note with it: rat hepatocytes, read-out: Fmax.
Data set [4] in a line: Inhibition of mouse electron transport chain complex 1 assessed as reduction in cellular ATP measured after 24 hrs by celltiter-glo assay. Background: Cellular ATP, detected with luciferase, serves as a proxy for viable cell number.
A short description of data set [5]: Inhibition of rat electron transport chain complex 1 assessed as reduction in cellular ATP measured after 24 hrs by celltiter-glo assay.
The nature of data set [6]: Inhibition of dog electron transport chain complex 1 assessed as reduction in cellular ATP measured after 24 hrs by celltiter-glo assay. Conditions: Canis lupus familiaris.
A short description of data set [7]: Solubility of the compound at pH 6.5. Conditions: buffer.
The nature of data set [8]: Apparent permeability across apical to basolateral side in human Caco2 cells assessed as drug recovery at 2 uM and measured for 2 hrs by LC-MS/MS analysis. The note with it: Caco-2.
Data set [9] can be described thus: Efflux ratio of apparent permeability across basolateral to apical side over apical to basolateral side in human Caco2 cells at 2 uM incubated for 2 hrs by LC-MS/MS analysis. The note with it: Caco-2.
Another data set addresses T1, Cytochrome P450 1A2 (Homo sapiens, UniProt P05177).
T1 sequence (P05177 whole entry): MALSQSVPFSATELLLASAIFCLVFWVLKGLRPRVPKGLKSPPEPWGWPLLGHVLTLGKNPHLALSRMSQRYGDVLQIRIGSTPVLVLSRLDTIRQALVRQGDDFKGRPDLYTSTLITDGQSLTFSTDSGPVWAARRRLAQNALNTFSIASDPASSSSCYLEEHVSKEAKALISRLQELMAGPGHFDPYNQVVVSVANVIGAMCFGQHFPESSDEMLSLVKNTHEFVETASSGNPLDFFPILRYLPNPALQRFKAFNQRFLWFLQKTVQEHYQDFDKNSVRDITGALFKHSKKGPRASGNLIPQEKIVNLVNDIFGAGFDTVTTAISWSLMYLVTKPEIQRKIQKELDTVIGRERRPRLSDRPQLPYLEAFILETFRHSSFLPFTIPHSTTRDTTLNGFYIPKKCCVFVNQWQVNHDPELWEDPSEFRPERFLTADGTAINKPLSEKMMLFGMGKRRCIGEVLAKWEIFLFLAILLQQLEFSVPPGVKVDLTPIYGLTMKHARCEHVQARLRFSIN
Nature of the data set: Inhibition of CYP1A2 in human liver microsomes using phenacetin as substrate by LC-MS/MS analysis. (In general: Liver microsomes are vesicles of endoplasmic reticulum, rich in cytochrome P450 enzymes.)

A further data set concerns the target T2, Cytochrome P450 2C8 (Homo sapiens, UniProt P10632).
T2 sequence (P10632 whole entry): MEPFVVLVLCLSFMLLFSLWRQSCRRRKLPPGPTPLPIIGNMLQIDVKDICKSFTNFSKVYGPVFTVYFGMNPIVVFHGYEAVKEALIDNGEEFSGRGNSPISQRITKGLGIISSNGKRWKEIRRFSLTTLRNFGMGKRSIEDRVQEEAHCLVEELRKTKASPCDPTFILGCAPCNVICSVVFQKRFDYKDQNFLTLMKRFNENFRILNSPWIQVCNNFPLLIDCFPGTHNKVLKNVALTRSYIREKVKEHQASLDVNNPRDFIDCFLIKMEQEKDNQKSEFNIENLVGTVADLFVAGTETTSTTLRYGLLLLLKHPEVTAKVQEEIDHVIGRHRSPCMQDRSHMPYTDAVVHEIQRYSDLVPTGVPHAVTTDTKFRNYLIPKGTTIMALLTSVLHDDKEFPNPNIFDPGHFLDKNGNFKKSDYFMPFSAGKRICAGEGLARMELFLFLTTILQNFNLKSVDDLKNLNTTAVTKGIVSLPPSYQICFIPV
Nature of the data set: Inhibition of CYP2C8 in human liver microsomes using amodiaquine as substrate by LC-MS/MS analysis.

In a further data set the target is Cytochrome P450 2C9 (Homo sapiens, UniProt P11712). Nature of the data set: Inhibition of CYP2C9 in human liver microsomes using diclofenac as substrate by LC-MS/MS analysis.
Sequence of Cytochrome P450 2C9 (P11712 whole entry): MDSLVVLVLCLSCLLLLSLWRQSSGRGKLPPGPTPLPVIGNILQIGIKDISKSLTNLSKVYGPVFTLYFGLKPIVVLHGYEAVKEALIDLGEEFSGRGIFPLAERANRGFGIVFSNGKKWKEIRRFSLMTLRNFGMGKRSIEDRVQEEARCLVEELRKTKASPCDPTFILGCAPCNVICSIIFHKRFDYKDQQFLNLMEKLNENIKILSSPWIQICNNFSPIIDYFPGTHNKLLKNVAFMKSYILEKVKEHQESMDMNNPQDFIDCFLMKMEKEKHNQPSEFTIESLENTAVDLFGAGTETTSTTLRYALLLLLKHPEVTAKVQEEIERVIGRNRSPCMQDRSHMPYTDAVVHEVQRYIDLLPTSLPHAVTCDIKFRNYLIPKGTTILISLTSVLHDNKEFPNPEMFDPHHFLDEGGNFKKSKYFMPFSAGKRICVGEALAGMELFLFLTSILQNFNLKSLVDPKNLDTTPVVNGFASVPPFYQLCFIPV
Another data set concerns the target Cytochrome P450 2D6 (Homo sapiens, UniProt P10635). Nature of the data set: Inhibition of CYP2D6 in human liver microsomes using dextromethorphan as substrate by LC-MS/MS analysis.
The next data set addresses Cytochrome P450 3A4 (Homo sapiens, UniProt P08684). Nature of the data set: Inhibition of CYP3A4 in human liver microsomes using midazolam as substrate by LC-MS/MS analysis.
The target in data set [10] is T3, Nuclear receptor subfamily 1 group I member 2 (Homo sapiens, UniProt O75469).
T3 sequence (O75469 whole entry): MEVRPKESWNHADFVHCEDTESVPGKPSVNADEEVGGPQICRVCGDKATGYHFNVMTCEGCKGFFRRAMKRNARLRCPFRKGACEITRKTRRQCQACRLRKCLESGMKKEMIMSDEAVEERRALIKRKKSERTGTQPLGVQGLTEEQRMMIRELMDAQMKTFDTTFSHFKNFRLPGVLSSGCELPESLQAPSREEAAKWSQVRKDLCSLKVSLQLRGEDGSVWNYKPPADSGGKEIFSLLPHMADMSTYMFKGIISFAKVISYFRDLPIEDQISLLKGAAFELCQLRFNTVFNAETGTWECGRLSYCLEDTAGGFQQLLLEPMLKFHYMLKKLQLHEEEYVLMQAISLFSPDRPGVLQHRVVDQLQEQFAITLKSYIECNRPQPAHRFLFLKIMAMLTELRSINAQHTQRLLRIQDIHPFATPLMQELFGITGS
Nature of the data set: Transactivation of PXR (unknown origin) expressed in human DPX2 cells co-expressing luciferase gene under control of CYP3A4 promoter assessed as increase in luciferase activity incubated for 24 hrs by luminescence based analysis. Conditions: dpx2, 24 h.

Data set [11] addresses Voltage-gated inwardly rectifying potassium channel KCNH2 (Homo sapiens, UniProt Q12809). Nature of the data set: Inhibition of human ERG by patch-clamp assay. In general terms: Patch clamp records ionic current or voltage across a cell membrane.
Data set [12] in a line: Plasma protein binding in mouse assessed as fraction unbound incubated for 6 to 8 hrs by LC-MS/MS analysis. Format: ADME, cell-free. The note with it: time 6-8 hrs.
Data set [13] can be described thus: Volume of distribution at steady state in Wistar rat plasma at 0.4 mg/kg, iv by LC-MS/MS analysis. Format: ADME, organism-based. The note with it: read-out: Vdss.
Data set [14] in a line: Half life in Wistar rat plasma at 0.4 mg/kg, iv by LC-MS/MS analysis. Format: ADME, organism-based.
A short description of data set [15]: AUC in Wistar rat plasma at 0.8 mg/kg, po by LC-MS/MS analysis. The note with it: in vivo. The data set is classed as ADME, organism-based. On the set-up: dose 0.8 mg/kg.
Data set [16] can be described thus: Oral bioavailability in Wistar rat plasma at 0.8 mg/kg by LC-MS/MS analysis. The data set is classed as ADME, organism-based.
Data set [17] can be described thus: Clearance in male Wistar rat blood at 0.4 mg/kg, iv by LC-MS/MS analysis.
Data set [18] can be described thus: Inhibition of human electron transport chain complex 1 in human HCT-116 cells assessed as reduction in cellular ATP measured after 24 hrs by CellTiter-Glo assay. The data set is classed as cell-based. The note with it: HCT-116, 24 h.
Data set [19] in a line: Inhibition of human electron transport chain complex 1 in rat C6 cells assessed as reduction in cellular ATP measured after 24 hrs by CellTiter-Glo assay. The data set is classed as cell-based. Conditions: C6, 24 h.
Data set [20] in a line: Inhibition of human electron transport chain complex 1 in mouse 4T1 cells assessed as reduction in cellular ATP measured after 24 hrs by CellTiter-Glo assay. The note with it: 4T1, 24 h. Format: cell-based.
A short description of data set [21]: Inhibition of human electron transport chain complex 1 in dog A-72 cells assessed as reduction in cellular ATP measured after 24 hrs by CellTiter-Glo assay. Format: cell-based. The note with it: A-72, 24 h.
A short description of data set [22]: Inhibition of human electron transport chain complex 1 in dog MDCK cells assessed as reduction in cellular ATP measured after 24 hrs by CellTiter-Glo assay. The data set is classed as cell-based.
Data set [23] in a line: Blood clearance in male Wistar rat at 0.3 to 5 mg/kg, iv and po by LC-MS/MS analysis. Format: ADME, organism-based. Conditions: dose 0.3-5 mg/kg.

Sequence of Cytochrome P450 3A4 (P08684 whole entry): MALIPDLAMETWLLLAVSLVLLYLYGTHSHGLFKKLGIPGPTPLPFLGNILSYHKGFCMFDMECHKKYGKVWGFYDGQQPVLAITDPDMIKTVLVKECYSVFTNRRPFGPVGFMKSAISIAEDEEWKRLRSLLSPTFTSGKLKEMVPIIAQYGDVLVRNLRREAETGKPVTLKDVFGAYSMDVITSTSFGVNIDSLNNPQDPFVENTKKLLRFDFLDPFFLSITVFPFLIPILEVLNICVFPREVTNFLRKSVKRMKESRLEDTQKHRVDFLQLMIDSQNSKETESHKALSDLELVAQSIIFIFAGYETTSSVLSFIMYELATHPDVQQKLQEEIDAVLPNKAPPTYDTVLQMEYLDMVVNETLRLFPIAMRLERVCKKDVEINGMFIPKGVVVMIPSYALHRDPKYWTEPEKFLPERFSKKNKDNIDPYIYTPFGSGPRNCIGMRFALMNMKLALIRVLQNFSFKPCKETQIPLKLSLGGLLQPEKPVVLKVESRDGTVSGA
Sequence of Voltage-gated inwardly rectifying potassium channel KCNH2 (Q12809 whole entry): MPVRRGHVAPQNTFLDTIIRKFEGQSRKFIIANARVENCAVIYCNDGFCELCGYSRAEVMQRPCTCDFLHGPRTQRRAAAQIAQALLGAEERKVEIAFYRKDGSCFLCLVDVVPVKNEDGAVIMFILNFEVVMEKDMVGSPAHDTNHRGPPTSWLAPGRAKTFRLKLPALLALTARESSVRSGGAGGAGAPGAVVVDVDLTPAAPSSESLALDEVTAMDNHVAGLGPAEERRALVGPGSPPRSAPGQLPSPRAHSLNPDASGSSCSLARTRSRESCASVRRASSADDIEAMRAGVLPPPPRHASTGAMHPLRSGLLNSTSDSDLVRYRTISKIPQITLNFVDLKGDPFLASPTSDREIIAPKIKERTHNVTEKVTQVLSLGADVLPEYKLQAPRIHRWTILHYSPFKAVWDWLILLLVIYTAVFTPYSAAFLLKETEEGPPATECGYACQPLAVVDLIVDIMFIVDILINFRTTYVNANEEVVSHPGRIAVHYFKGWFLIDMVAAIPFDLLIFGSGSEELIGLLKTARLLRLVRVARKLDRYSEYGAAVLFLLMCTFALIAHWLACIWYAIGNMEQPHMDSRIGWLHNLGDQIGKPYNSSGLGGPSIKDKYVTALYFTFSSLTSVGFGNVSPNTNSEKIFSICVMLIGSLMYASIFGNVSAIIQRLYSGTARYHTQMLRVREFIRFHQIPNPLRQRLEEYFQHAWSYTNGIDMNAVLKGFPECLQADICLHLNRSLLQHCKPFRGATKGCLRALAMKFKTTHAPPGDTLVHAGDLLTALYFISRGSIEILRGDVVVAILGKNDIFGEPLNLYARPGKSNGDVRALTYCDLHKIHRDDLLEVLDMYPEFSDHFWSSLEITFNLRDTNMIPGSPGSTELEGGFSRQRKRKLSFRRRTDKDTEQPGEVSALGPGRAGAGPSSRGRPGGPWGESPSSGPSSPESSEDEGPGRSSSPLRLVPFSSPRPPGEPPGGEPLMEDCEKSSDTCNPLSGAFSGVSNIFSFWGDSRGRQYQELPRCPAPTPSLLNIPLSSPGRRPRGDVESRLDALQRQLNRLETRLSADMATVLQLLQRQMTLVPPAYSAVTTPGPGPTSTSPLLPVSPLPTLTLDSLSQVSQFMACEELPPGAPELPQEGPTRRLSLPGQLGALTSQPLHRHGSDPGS
Sequence of Cytochrome P450 2D6 (P10635 whole entry): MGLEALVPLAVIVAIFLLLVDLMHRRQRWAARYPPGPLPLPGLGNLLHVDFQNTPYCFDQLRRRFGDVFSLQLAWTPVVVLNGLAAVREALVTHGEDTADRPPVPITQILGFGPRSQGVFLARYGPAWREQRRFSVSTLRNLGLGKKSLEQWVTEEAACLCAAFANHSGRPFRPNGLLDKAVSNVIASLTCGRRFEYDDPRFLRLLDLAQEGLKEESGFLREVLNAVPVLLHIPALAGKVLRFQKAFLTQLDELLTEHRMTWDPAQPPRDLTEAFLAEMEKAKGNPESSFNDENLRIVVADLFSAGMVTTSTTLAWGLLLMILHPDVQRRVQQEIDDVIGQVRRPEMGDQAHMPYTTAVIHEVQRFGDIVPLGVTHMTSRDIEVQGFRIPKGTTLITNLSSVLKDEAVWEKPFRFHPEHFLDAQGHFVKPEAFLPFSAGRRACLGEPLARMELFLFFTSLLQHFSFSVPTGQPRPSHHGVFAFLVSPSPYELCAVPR

Broadly, the IC50 is the point on the concentration scale where inhibition reaches its midpoint. A word on the logD: it is lipophilicity at a set pH, counting ionised and neutral species. A lower logD goes with lower lipophilicity. Usually solubility stands for how much of the substance goes into solution per volume. As a reminder, the Papp A→B is the apparent permeability from the apical to the basolateral side of a cell layer. As a reminder, the efflux ratio is a quotient of directional permeabilities that is used to spot active efflux. One may read the half-life as how long it takes for the measured level to halve. Low readings indicate fast loss, high ones slow loss. The term bioavailability denotes dose-corrected exposure relative to a reference, in per cent. A low value points to poor availability. With `c1ccc2oc(-c3csc(C4CCN(Cc5nc6ncccc6[nH]5)CC4)n3)cc2c1`, the IC50 in [1] is 79 nM; in data set [4], 38 nM; in [5], 27 nM; in data set [6], 47 nM; against Cytochrome P450 1A2 it was above 20000 nM; at Cytochrome P450 2C8, 7800 nM. Moreover, the IC50 against Cytochrome P450 2C9 was 15000 nM; on Cytochrome P450 2D6, above 20000 nM; against Cytochrome P450 3A4, above 20000 nM; in [11], 3000 nM. In data set [2], this compound yielded a pH-dependent lipophilicity (logD) of 2.8. Besides, in data set [3], the Fh at 1.5 h amounted to 81%. Further, the solubility in data set [7] was found to be 1.6 µg/mL (≈ 3.85 µM). In addition, in data set [8], the Papp A→B at 2 h, 2 µM turned out to be 9.2 ×10⁻⁶ cm/s. In data set [9], the efflux ratio at 2 h, 2 µM amounted to 0.44. In addition, the MEC in data set [10] is above 50 µM. Further, in [12], the Fu came to 0.43%. Moreover, in [13], the Vd came out at 2.2 L/kg. In addition, the half-life in data set [14] is 6.2 h. The same compound displayed an AUC in data set [15] of 3.1 kg·h/L. The bioavailability in data set [16] turned out to be 76%. In addition, the clearance in data set [17] is 6.67 mL/min/kg.
Consider `Cc1nsc(NC(=O)CN2CCC(c3nc(-c4cc5ccccc5o4)cs3)CC2)c1Cl`, for which the IC50 in data set [1] was determined as 25 nM; in data set [18] it was 3.9 nM; in [19], 1.7 nM; in data set [20] it was 13 nM; in [21], 27 nM; in data set [22] it was 49 nM. In [2], this compound came in with a logD of 5.1. Moreover, the Fh at 1.5 h in data set [3] is 18%. The compound also showed a clearance in data set [23] of 163 mL/min/kg.
As to `c1ccc2oc(-c3csc(C4CCN(Cc5nc6cnccc6[nH]5)CC4)n3)cc2c1`, the IC50 in data set [1] amounted to 38 nM; in data set [4], 26 nM; in data set [5], 22 nM; in [6] it was 37 nM. In addition, the Fh at 1.5 h in data set [3] amounted to 63%. For the same compound, in data set [12], the Fu came out at 0.59%. Further, in data set [13], the Vd was 3.2 L/kg. The compound also showed a half-life in [14] of 3.1 h. Moreover, the AUC in [15] is 1 kg·h/L. Further, the bioavailability in data set [16] worked out at 80%. In addition, the clearance in data set [17] was 20 mL/min/kg.

Values taken from ChEMBL document CHEMBL5046307 (ACS Med Chem Lett, 2022).
